In ChEMBL document CHEMBL1128196, “Topographical modification of melanotropin peptide analogues with beta-methyltryptophan isomers at position 9 leads to differential potencies and prolonged biological activities” (J Med Chem, 1995):

How the values were obtained:
[1] = Relative rate determined by setting MTII equal to 1 and dividing the apparent k-1 by the MTII value; type: ADME
[2] = molecular target: T1, Melanocyte-stimulating hormone receptor (Homo sapiens, UniProt Q01726); assay: Effective concentration against Melanocortin 1 receptor transfected into L-cells was determined by concentration of peptide for 50% maximal cAMP generation; type: functional
Method in brief: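 Human MC1R stably transfected into mouse L-cells, grown to confluence. Stopped with ice-cold ethanol. cAMP in the dried supernatant measured by competitive binding kit. Value is concentration for 50% maximal cAMP generation; n = 4.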

[3] = molecular target: T1, Melanocyte-stimulating hormone receptor; assay: The concentration that inhibits 50% specific binding was determined against the Melanocortin 1 receptor
Method in brief: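 Cloned human MC1R stably expressed in L-cells, grown to confluence. Cells washed in binding buffer (MEM, 25 mM HEPES pH 7.4, 0.2% BSA, phenanthroline, leupeptin, bacitracin). Cells washed, lysed in NaOH/Triton, gamma counted.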

[4] = molecular target: Melanocortin 1 receptor (Rana pipiens); assay: Effective concentration for the effect of Melanocortin 1 receptor in the frog skin.

T1 sequence (Q01726 whole entry): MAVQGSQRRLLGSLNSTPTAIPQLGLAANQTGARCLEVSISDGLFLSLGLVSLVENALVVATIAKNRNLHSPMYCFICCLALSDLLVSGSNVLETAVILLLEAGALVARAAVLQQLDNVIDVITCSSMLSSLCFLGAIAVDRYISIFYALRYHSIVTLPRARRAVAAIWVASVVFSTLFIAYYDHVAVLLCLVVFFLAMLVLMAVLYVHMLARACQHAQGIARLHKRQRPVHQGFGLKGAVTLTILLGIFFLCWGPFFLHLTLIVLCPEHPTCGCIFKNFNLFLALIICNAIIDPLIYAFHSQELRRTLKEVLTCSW

SMILES | Relative dissociation rate [1] | EC50 [2] [nM] | IC50 [3] [nM] | EC50 [4] [nM]
CCCC[C@H](NC(C)=O)C(=O)N[C@@H](CC(=O)O)C(=O)N[C@@H](Cc1c[nH]cn1)C(=O)N[C@@H](Cc1ccccc1)C(=O)N[C@@H](CCCN=C(N)N)C(=O)N[C@@H](C(=O)N[C@@H](CCCCN)C(N)=O)[C@H](C)c1c[nH]c2ccccc12 | 2.33 | 0.4 | 2 | –
CCCC[C@H](NC(C)=O)C(=O)N[C@H]1CC(=O)NCCCCC(C(N)=O)NC(=O)C([C@@H](C)c2c[nH]c3ccccc23)NC(=O)[C@H](CCCN=C(N)N)NC(=O)C(Cc2ccccc2)NC(=O)[C@H](Cc2c[nH]cn2)NC1=O (single isomer, unassigned) | 0.75 | 0.3 | 0.5 | 0.44
CCCC[C@H](NC(C)=O)C(=O)N[C@H]1CC(=O)NCCCCC(C(N)=O)NC(=O)[C@@H]([C@@H](C)c2c[nH]c3ccccc23)NC(=O)[C@H](CCCN=C(N)N)NC(=O)C(Cc2ccccc2)NC(=O)[C@H](Cc2c[nH]cn2)NC1=O (single isomer, unassigned) | 2.58 | 1 | 3 | 0.06
CCCC[C@H](NC(C)=O)C(=O)N[C@H]1CC(=O)NCCCCC(C(N)=O)NC(=O)C([C@H](C)c2c[nH]c3ccccc23)NC(=O)[C@H](CCCN=C(N)N)NC(=O)C(Cc2ccccc2)NC(=O)[C@H](Cc2c[nH]cn2)NC1=O (single isomer, unassigned) | 2.5 | 3 | 15 | 28.6
